According to ChEMBL document CHEMBL2062525, “Substituted 3-(5-imidazo[2,1-b]thiazolylmethylene)-2-indolinones and analogues: synthesis, cytotoxic activity, and study of the mechanism of action” (J Med Chem, 2012):
pIC50: −log10 of the molar value. Counter-ions that a name gives are not always drawn.

What was measured:
[1] = Cytotoxicity against human leukemia cells after 48 hrs; assay type: functional; details: Leukemia cell
Summary of the method: (§1)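 NCI 60-cell panel (subpanels include leukemia and prostate). […] Percent growth relative to untreated control; some repeats averaged over two experiments.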

NSCLC = test: Cytotoxicity against human NSCLC cells after 48 hrs; assay type: functional
Summary of the method: (§2)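 NCI 60-cell panel subpanel lines; compounds first screened at a single 10−5 M, then those passing threshold tested in five-concentration assay over 10−9 to 10−4 M (some to 10−3 M), 48 h exposure. Growth relative to untreated control measured as cell protein; GI50, TGI and LC50 derived; some values are means of two experiments.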

[2] = Cytotoxicity against human COLON cells after 48 hrs; assay type: functional; summary of the method: as §2
[3] = Cytotoxicity against human CNS cancer cells after 48 hrs; assay type: functional; details: Cancer cell lines; summary of the method: as §2
[4] = Cytotoxicity against human melanoma cells after 48 hrs; assay type: functional; details: Melanoma cell; for CC50: read-out: LC50 (the source's name); summary of the method: as §2
[5] = Cytotoxicity against human ovarian cancer cells after 48 hrs; assay type: functional; details: Cancer cell lines; summary of the method: as §2
[6] = Cytotoxicity against human renal cancer cells after 48 hrs; assay type: functional; details: Cancer cell lines; for CC50: read-out: LC50 (the source's name); summary of the method: as §2
[7] = Cytotoxicity against human prostate cancer cells after 48 hrs; assay type: functional; details: Cancer cell lines; summary of the method: as §1
[8] = Cytotoxicity against human breast cancer cells after 48 hrs; assay type: functional; details: Cancer cell lines; summary of the method: as §2
[9] = Inhibition of bovine brain tubulin assembly after 20 mins; parameters: species or system Bos taurus
Bos taurus = organism: Bos taurus; test: Displacement of [3H]colchicine from bovine brain tubulin at 5 uM after 10 mins

SMILES	GI50 [1]	GI50 (NSCLC)	TGI (NSCLC)	GI50 [2]	TGI [2]	GI50 [3]	TGI [3]	GI50 [4]	TGI [4]	GI50 [5]	TGI [5]	GI50 [6]	TGI [6]	GI50 [7]	TGI [7]	GI50 [8]	TGI [8]	TGI [1]	further results
COc1cc(-c2nc3sc(C)cn3c2/C=C2/C(=O)Nc3ccccc32)c(Br)c(OC)c1OC	36.3 µM	32.4 µM	89.1 µM	26.3 µM	75.9 µM	23.4 µM	55 µM	29.5 µM	85.1 µM	39.8 µM	85.1 µM	30.9 µM	75.9 µM	30.2 µM	85.1 µM	19.1 µM	63.1 µM	–	–
O=C1Nc2ccc(Cl)cc2C1=Cc1c(-c2ccccn2)nc2sccn12 (mixture of isomers)	0.28 µM	1.78 µM	18.2 µM	0.52 µM	10.5 µM	0.71 µM	22.4 µM	0.68 µM	11.8 µM	1.62 µM	17.4 µM	1.15 µM	10.5 µM	1.26 µM	19.1 µM	0.45 µM	7.76 µM	7.08 µM	LC50 (concentration killing 50% of cells) [1]: 69.2 µM; LC50 (NSCLC): 58.9 µM; LC50 (concentration giving 50% net cell kill) [2]: 33.9 µM; LC50 [3]: 66.1 µM; CC50 [4]: 51.3 µM; LC50 (concentration killing 50% of starting cells) [5]: 50.1 µM; CC50 [6]: 43.6 µM; LC50 (concentration killing 50% of cells) [7]: 47.9 µM; LC50 [8]: 42.7 µM; pIC50 [9]: < 4.70; inhibition (Bos taurus): 13%
COc1nc2sccn2c1C=C1C(=O)Nc2ccc(F)cc21 (mixture of isomers)	3.39 µM	6.03 µM	66.1 µM	3.16 µM	61.7 µM	6.46 µM	42.7 µM	6.03 µM	47.9 µM	5.62 µM	44.7 µM	6.76 µM	47.9 µM	12 µM	93.3 µM	2.88 µM	51.3 µM	–	–
COc1nc2sccn2c1/C=C1/C(=O)Nc2ccc(Cl)cc21	1.32 µM	4.27 µM	89.1 µM	1.41 µM	64.6 µM	3.31 µM	40.7 µM	3.72 µM	40.7 µM	3.47 µM	46.8 µM	3.31 µM	58.9 µM	3.98 µM	81.3 µM	2.45 µM	74.1 µM	26.3 µM	–
Cc1cn2c(/C=C3/C(=O)Nc4cc(Cl)ccc43)c(C)nc2s1	1.07 µM	2.29 µM	–	0.98 µM	66.1 µM	2.4 µM	25.7 µM	1.58 µM	57.5 µM	7.41 µM	–	4.79 µM	70.8 µM	2.29 µM	–	1.2 µM	15.8 µM	37.1 µM	–
O=C1Nc2ccccc2/C1=C\c1c(-c2ccccn2)nc2sccn12	0.35 µM	1.58 µM	70.8 µM	0.49 µM	52.5 µM	0.81 µM	20.9 µM	2.45 µM	91.2 µM	2.88 µM	37.1 µM	2.34 µM	95.5 µM	1.02 µM	–	0.59 µM	36.3 µM	14.8 µM	LC50 [3]: 89.1 µM; LC50 (concentration killing 50% of starting cells) [5]: 91.2 µM
Cc1ccc(-c2nc3sc(C)cn3c2/C=C2/C(=O)N(C)c3ccccc32)cc1	7.08 µM	24 µM	89.1 µM	20.4 µM	–	19.1 µM	75.9 µM	17.4 µM	87.1 µM	32.4 µM	89.1 µM	15.1 µM	85.1 µM	6.46 µM	–	13.5 µM	75.9 µM	63.1 µM	–
COc1nc2sccn2c1/C=C1/C(=O)N(C)c2ccccc21	3.89 µM	7.94 µM	95.5 µM	2.24 µM	60.3 µM	11 µM	77.6 µM	8.71 µM	77.6 µM	6.46 µM	–	15.8 µM	85.1 µM	21.4 µM	–	2.19 µM	60.3 µM	43.6 µM	–
COc1ccc2c(c1)C(=Cc1c(OC)nc3sccn13)C(=O)N2C (mixture of isomers)	0.16 µM	1.02 µM	58.9 µM	0.35 µM	24 µM	0.38 µM	18.6 µM	0.79 µM	72.4 µM	0.63 µM	31.6 µM	0.71 µM	53.7 µM	0.55 µM	–	0.49 µM	49 µM	–	LC50 (concentration killing 50% of cells) [1]: 79.4 µM; LC50 (concentration giving 50% net cell kill) [2]: 87.1 µM; CC50 [4]: 91.2 µM; pIC50 [9]: 5.42; inhibition (Bos taurus): 45%
CC[C@]1(O)C[C@H]2CN(CCc3c([nH]c4ccccc34)[C@@](C(=O)OC)(c3cc4c(cc3OC)N(C=O)[C@H]3[C@@](O)(C(=O)OC)[C@H](OC(C)=O)[C@]5(CC)C=CCN6CC[C@]43[C@@H]65)C2)C1 [VINCRISTINE SULFATE]	0.1 µM	0.25 µM	–	0.1 µM	3.98 µM	0.13 µM	–	0.16 µM	–	0.32 µM	–	0.32 µM	–	0.13 µM	–	0.32 µM	–	–	–
COc1nc2sccn2c1/C=C1/C(=O)Nc2cccc(Cl)c21	2.19 µM	7.08 µM	70.8 µM	3.72 µM	91.2 µM	6.31 µM	32.4 µM	4.9 µM	60.3 µM	4.68 µM	43.6 µM	7.08 µM	49 µM	13.2 µM	–	3.24 µM	50.1 µM	64.6 µM	LC50 [3]: 87.1 µM; LC50 (concentration killing 50% of starting cells) [5]: 97.7 µM; CC50 [6]: 89.1 µM; LC50 [8]: 93.3 µM
COc1nc2sccn2c1/C=C1/C(=O)Nc2ccccc21	0.5 µM	0.43 µM	51.3 µM	0.29 µM	13.8 µM	0.25 µM	7.94 µM	0.47 µM	40.7 µM	0.44 µM	20.4 µM	0.54 µM	38.9 µM	0.55 µM	29.5 µM	0.28 µM	13.2 µM	21.4 µM	LC50 (concentration killing 50% of cells) [1]: 60.3 µM; LC50 (NSCLC): 93.3 µM; LC50 (concentration giving 50% net cell kill) [2]: 89.1 µM; LC50 [3]: 50.1 µM; CC50 [4]: 95.5 µM; LC50 [8]: 91.2 µM; pIC50 [9]: 5.43; inhibition (Bos taurus): 48%
Cc1nn2c(/C=C3/C(=O)Nc4ccc(F)cc43)c(-c3ccc(Cl)cc3)nc2s1	25.1 µM	60.3 µM	–	38 µM	–	20.4 µM	79.4 µM	66.1 µM	–	21.9 µM	–	26.3 µM	72.4 µM	–	–	36.3 µM	95.5 µM	–	–
Cc1nn2c(/C=C3/C(=O)Nc4ccc(F)cc43)c(C)nc2s1	2.34 µM	19.5 µM	–	4.17 µM	–	20.9 µM	87.1 µM	26.9 µM	–	33.9 µM	–	26.9 µM	–	–	–	6.31 µM	57.5 µM	–	–
Cc1ccc(-c2nc3sc(C)cn3c2/C=C2/C(=O)Nc3cc(C)c(O)cc32)cc1	52.5 µM	18.6 µM	72.4 µM	60.3 µM	–	11.8 µM	91.2 µM	33.9 µM	–	10.5 µM	63.1 µM	18.2 µM	–	21.4 µM	–	12.6 µM	63.1 µM	–	–
COc1ccc2c(c1)/C(=C\c1c(-c3ccc(Cl)cc3)nc3sc(C)nn13)C(=O)N2	–	–	–	–	–	69.2 µM	–	–	–	–	–	81.3 µM	–	–	–	95.5 µM	–	–	–
O=C1Nc2cc(Cl)ccc2C1=Cc1c(-c2ccccn2)nc2sccn12 (mixture of isomers)	0.06 µM	0.33 µM	28.8 µM	0.11 µM	21.9 µM	0.17 µM	6.03 µM	0.12 µM	15.1 µM	0.27 µM	11.5 µM	0.25 µM	15.8 µM	0.15 µM	31.6 µM	0.21 µM	12.6 µM	4.57 µM	LC50 (NSCLC): 49 µM; LC50 (concentration giving 50% net cell kill) [2]: 46.8 µM; LC50 [3]: 38 µM; CC50 [4]: 38.9 µM; LC50 (concentration killing 50% of starting cells) [5]: 36.3 µM; CC50 [6]: 42.7 µM; LC50 [8]: 46.8 µM; pIC50 [9]: 5.03; inhibition (Bos taurus): 48%
COc1ccc2c(c1)/C(=C\c1c(-c3ccc(C)cc3)nc3sc(C)cn13)C(=O)N2C	4.37 µM	14.8 µM	85.1 µM	6.03 µM	33.1 µM	39.8 µM	–	52.5 µM	–	56.2 µM	–	4.79 µM	70.8 µM	5.37 µM	–	12.9 µM	72.4 µM	56.2 µM	–
